Experimental data from ChEMBL document CHEMBL1130344, “Discovery of TBC11251, a potent, long acting, orally active endothelin receptor-A selective antagonist” (J Med Chem, 1997).
pIC50, pKi: −log10 of the molar value. The source made the active and inactive calls. No cut-off for these calls is given here.

Legend:
Endothelin-1 receptor [1] = biological target: T1, Endothelin-1 receptor (Homo sapiens, UniProt P25101); experiment: In vitro inhibition of endothelin binding to human Endothelin A receptor using [125I]-labeled ET-1 competition assay
T1 sequence (P25101 whole entry): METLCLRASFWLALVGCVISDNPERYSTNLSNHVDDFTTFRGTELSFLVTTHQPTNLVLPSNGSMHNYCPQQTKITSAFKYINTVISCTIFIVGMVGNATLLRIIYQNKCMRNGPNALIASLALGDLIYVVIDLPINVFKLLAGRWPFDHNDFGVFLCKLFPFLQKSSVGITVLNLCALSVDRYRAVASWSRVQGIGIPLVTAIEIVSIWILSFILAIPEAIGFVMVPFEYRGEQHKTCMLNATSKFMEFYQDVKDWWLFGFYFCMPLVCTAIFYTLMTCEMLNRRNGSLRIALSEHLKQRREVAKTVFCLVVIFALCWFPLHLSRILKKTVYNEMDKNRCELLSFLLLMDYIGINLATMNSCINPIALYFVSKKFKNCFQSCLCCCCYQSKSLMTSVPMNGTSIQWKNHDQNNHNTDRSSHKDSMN
How it was run: (§1)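 Membranes in 30 mM HEPES pH 7.4 with 150 mM NaCl, 5 mM MgCl2 and 0.05% bacitracin: […] for ET_B (ET_B from COS 7 cells transfected with human ET_B DNA). Competition against 4 pM [125I]ET-1, 0.25% DMSO final, in triplicate, for 16–18 h at 24 °C. Nonspecific binding with 100 nM ET-1. Bound radioactivity gamma-counted after centrifugation.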

[2] = biological target: T2, Endothelin receptor type B (Homo sapiens, UniProt P24530); experiment: In vitro inhibition of endothelin binding to human Endothelin B receptor using [125I]-labeled ET-1 competition assay; how it was run: as §1
T2 sequence (P24530 whole entry): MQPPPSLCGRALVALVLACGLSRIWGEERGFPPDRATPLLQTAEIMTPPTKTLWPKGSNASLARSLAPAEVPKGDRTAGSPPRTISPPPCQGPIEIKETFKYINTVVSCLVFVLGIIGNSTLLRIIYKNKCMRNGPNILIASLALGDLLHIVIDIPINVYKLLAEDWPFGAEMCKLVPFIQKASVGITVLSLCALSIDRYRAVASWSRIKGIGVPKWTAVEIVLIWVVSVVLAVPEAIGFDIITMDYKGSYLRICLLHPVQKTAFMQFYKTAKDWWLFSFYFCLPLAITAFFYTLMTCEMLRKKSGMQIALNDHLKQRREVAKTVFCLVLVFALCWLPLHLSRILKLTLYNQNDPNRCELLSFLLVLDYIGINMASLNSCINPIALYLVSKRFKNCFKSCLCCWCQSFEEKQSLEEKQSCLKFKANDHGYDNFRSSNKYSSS

Rattus norvegicus [3] = experiment: The compound was tested in vivo for percent inhibition in ET-1 challenge in rats at 15 mg/kg; type: functional
How it was run: (§2)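 Male Sprague–Dawley rats (250–350 g) were cannulated (femoral artery/vein) under methohexital, then restrained conscious with 60 min recovery. Autonomic blockade used iv atropine methyl nitrate 3 mg/kg plus propranolol 2 mg/kg. Vehicle was 1 M Tris base or sodium bicarbonate.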

[4] = Serum half life in rat; type: ADME, organism-based
How it was run: (§3)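 Rats (48 h post-surgery recovery) received 20–50 mg/kg at 1 mL/kg iv or 10 mL/kg po. Serial caudal-vein blood samples were taken over 24 h, and plasma was stored at -20 °C until assay. Bioavailability came from comparing dose and AUC.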

[5] = Oral bioavailability in rat; type: ADME, organism-based; conditions: in vivo; how it was run: as §3
[6] = The serum half life of the compound; type: ADME, cell-free
[7] = Phosphoinositol hydrolysis in TE671 or transfected cos 7 cells; type: functional, cell-based; conditions: read-out: pA2 (converted)
How it was run: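 TE 671 or transfected COS 7 cells were grown to confluence, then labelled for 16 h with [3H]myoinositol in inositol-free RPMI with 10% inositol-free FCS at 37 °C, 6% CO2. They were preincubated 10 min in LiCl-containing HEPES buffer pH 7.4 ± test compound, then given ET-1 at varying concentrations for 45 min. Inositol phosphates were extracted with ice-cold methanol (Berridge method), and well protein was measured by BCA.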

Rattus norvegicus [8] = experiment: The compound was tested in vivo for percent inhibition in ET-1 challenge in rats at 60 mg/kg; type: functional; how it was run: as §2
Rattus norvegicus [9] = experiment: The compound was tested in vivo for percent inhibition in ET-1 challenge in rats at 15 mg/kg; not active; type: functional, organism-based; parameters: dose 15 mg/kg; how it was run: as §2
Rattus norvegicus [10] = experiment: In vivo efficacy in acute hypoxia induced pulmonary hypertension in rats following intravenous administration; type: functional, organism-based
Endothelin-1 receptor [11] = biological target: T1, Endothelin-1 receptor; experiment: Binding affinity against human Endothelin A receptor
Rattus norvegicus [12] = experiment: In vivo efficacy in acute hypoxia induced pulmonary hypertension in rats following oral administration; type: functional, organism-based
[13] = Oral bioavailability in dog; type: ADME, organism-based, Canis lupus familiaris; conditions: in vivo
How it was run: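 Dogs (7 days post-surgery recovery) were dosed iv at 1 mL/kg via the right saphenous vein, or by oral gavage at 2 mL/kg plus an aqueous flush after overnight fasting. Routes were crossed over 7 days later. Plasma levels were followed over 24 h, and bioavailability came from comparing dose and AUC.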

pIC50 (Endothelin-1 receptor [1])	pIC50 [2]	Compound	other results
6.05	4.43	Cc1noc(NS(=O)(=O)c2ccsc2C(=O)NC(=O)c2ccc3c(c2)OCO3)c1Br	–
7.25	4.80	Cc1noc(NS(=O)(=O)c2ccsc2C(O)Cc2ccc3c(c2)OCO3)c1Cl (stereo not given)	–
–	4.57	Cc1noc(NS(=O)(=O)c2ccsc2C(=O)Cc2ccc3c(c2)OCO3)c1C	–
8.00	4.49	CC(=O)c1c(NC(=O)c2sccc2S(=O)(=O)Nc2onc(C)c2Cl)ccc2c1OCO2	inhibition in vivo at 15 mg/kg (Rattus norvegicus [3]): 18%; half-life [4]: 2.5 h; bioavailability [5]: 27%
5.70	4.81	Cc1noc(NS(=O)(=O)c2ccsc2C(=O)c2ccc3c(c2)OCO3)c1Br	–
7.85	–	Cc1noc(NS(=O)(=O)c2ccsc2C(=O)Cc2ccc3c(c2)OCO3)c1Br	–
7.74	5.15	Cc1noc(NS(=O)(=O)c2ccsc2C(=O)Cc2ccc3c(c2)OCO3)c1Cl	Kb [7]: 178 nM; half-life [4]: 1.5 h; inhibition in vivo at 60 mg/kg (Rattus norvegicus [8]): 41%; bioavailability [5]: 30%
–	5.41	Cc1cc2c(cc1CC(=O)c1sccc1S(=O)(=O)Nc1noc(C)c1Cl)OCO2	Kb [7]: 3.39 nM
7.57	4.53	Cc1ccc(CC(=O)c2sccc2S(=O)(=O)Nc2onc(C)c2C)cc1	–
8.52	3.45	Cc1noc(NS(=O)(=O)c2ccsc2C(=O)Nc2ccc3c(c2C)OCO3)c1Cl	inhibition in vivo at 15 mg/kg (Rattus norvegicus [3]): 14%

The next lines start with the compound.

Compound	pIC50 (Endothelin-1 receptor [1])	pIC50 [2]	other results
COc1cc(C#N)c(NC(=O)c2sccc2S(=O)(=O)Nc2onc(C)c2Cl)cc1OC	–	–	inhibition in vivo at 15 mg/kg (Rattus norvegicus [3]): 50%; half-life [4]: < 0.15 h; bioavailability [5]: 2%
COc1ccc(NC(=O)c2sccc2S(=O)(=O)Nc2onc(C)c2Cl)c(C)c1	–	–	inhibition in vivo at 15 mg/kg (Rattus norvegicus [3]): 33%; half-life [6]: < 9 min
Cc1cc2c(cc1CC(=O)c1sccc1S(=O)(=O)Nc1onc(C)c1C)OCO2	–	–	inhibition in vivo at 15 mg/kg (Rattus norvegicus [3]): 33%; half-life [4]: 7 h; bioavailability [5]: 100%
COc1cccc(CC(=O)c2sccc2S(=O)(=O)Nc2onc(C)c2Cl)c1	7.52	4.72	–
Cc1ccc(CC(=O)c2sccc2S(=O)(=O)Nc2onc(C)c2Br)cc1	7.70	–	–
Cc1noc(NS(=O)(=O)c2ccsc2C2(Cc3ccc4c(c3)OCO4)OCCO2)c1Cl	6.91	5.68	–
Cc1ccc(CC(=O)c2sccc2S(=O)(=O)Nc2onc(C)c2Cl)c(C)c1	9.01	–	–
Cc1noc(NS(=O)(=O)c2ccsc2C(=O)Nc2ccc3c(c2C#N)OCO3)c1Cl	8.47	4.39	inhibition in vivo at 15 mg/kg (Rattus norvegicus [3]): 8%; half-life [4]: 2.5 h; bioavailability [5]: 8%
Cc1noc(NS(=O)(=O)c2ccsc2C(C)(O)Cc2ccc3c(c2)OCO3)c1Cl (stereo not given)	4.65	< 4.00	–
Cc1ccc(C)c(CC(=O)c2sccc2S(=O)(=O)Nc2onc(C)c2Cl)c1	8.14	–	–
Cc1ccc(NC(=O)c2sccc2S(=O)(=O)Nc2onc(C)c2Cl)cc1	–	–	half-life [4]: < 0.5 h; inhibition (Rattus norvegicus [9]): inactive; bioavailability [5]: 0%
Cc1ccc(CC(=O)c2sccc2S(=O)(=O)Nc2onc(C)c2Br)c(C)c1	9.12	5.46	–
Cc1noc(NS(=O)(=O)c2ccsc2C(=O)N2CCN(Cc3ccc4c(c3)OCO4)CC2)c1Cl	4.71	–	–
Cc1cc2c(cc1CC(=O)c1sccc1S(=O)(=O)Nc1onc(C)c1Cl)OCO2 [SITAXENTAN]	8.85	5.01	EC50 (Rattus norvegicus [10]): 0.5 mg/kg; pKi (Endothelin-1 receptor [11]): 9.37; Kb [7]: 10 nM; inhibition in vivo at 15 mg/kg (Rattus norvegicus [3]): 41%; EC50 (Rattus norvegicus [12]): 1 mg/kg; half-life [4]: 6.7 h; bioavailability [13]: 90%; bioavailability [5]: 60%
Cc1noc(NS(=O)(=O)c2ccsc2/C(Cc2ccc3c(c2)OCO3)=N\O)c1Cl	5.96	5.38	–
Cc1noc(NS(=O)(=O)c2ccsc2C(Cc2ccc3c(c2)OCO3)N(C)C)c1Cl (stereo not given)	4.68	< 4.00	–
CC#N.Cc1noc(NS(=O)(=O)c2ccsc2C(=O)Cc2cc3c(cc2C#N)OCO3)c1Cl	8.89	6.14	Kb [7]: 10 nM; inhibition in vivo at 15 mg/kg (Rattus norvegicus [3]): 52%
Cc1noc(NS(=O)(=O)c2ccsc2C(=O)Nc2ccc3c(c2)OCO3)c1Br	–	–	half-life [4]: < 0.5 h; inhibition (Rattus norvegicus [9]): inactive; bioavailability [5]: 0%
